TNAP inh hi DEA – human TNAP enzyme inhibitors, primary screen, biochemical, luminescent, high phosphate acceptor level, uHTS. 200,000 tested, 0.03% active. AID 1135, 2008. inhibition, % at 20 µM. purified TNAP, CDP-star luminescence, 1 M DEA. Alkaline phosphatase, tissue-nonspecific isozyme (Homo sapiens), P05186;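 active = over 50% inhibition of tissue-nonspecific alkaline phosphatase at 20 µM in the single-dose screen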;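 also: plate controls were DMSO wells for no effect and EDTA-quenched wells as full inhibition for full effect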
Target sequence (P05186 whole entry, looked up): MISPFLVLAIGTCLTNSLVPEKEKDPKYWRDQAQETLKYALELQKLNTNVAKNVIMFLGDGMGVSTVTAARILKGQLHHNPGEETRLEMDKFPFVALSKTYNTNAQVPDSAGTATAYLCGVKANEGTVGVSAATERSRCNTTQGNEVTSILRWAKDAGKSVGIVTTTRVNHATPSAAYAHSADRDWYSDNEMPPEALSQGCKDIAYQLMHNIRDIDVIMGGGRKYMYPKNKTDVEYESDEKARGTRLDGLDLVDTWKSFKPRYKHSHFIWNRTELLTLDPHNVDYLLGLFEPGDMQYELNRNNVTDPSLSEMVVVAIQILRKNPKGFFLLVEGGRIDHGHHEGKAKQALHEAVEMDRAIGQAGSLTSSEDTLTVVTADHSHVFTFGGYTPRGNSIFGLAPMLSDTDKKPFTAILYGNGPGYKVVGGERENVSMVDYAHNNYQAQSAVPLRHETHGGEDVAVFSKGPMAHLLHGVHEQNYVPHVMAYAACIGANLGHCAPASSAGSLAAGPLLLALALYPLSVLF
Autophagy HCS – autophagy modulators in MEF cells, primary screen, imaging, high-content, MEF GFP-LC3 | calls only at 10 µM (by protocol) | 190,000 tested, 0.98% active | MEF GFP-LC3 puncta imaging; test concentration mostly 10 µM;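 active = percentage of spot-positive cells more than 3 SD above its plate mean, without a fluorescence outlier flag or 80% toxicity; inconclusive = no clear call, values can overlap the other calls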;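 also: spot-positive cell cutoff set from DMSO-treated cells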
p47phox inh – p47phox/p22phox peptide binding inhibitors, primary screen, biochemical, uHTS, NADPH oxidase regulatory subunit. 220,000 tested, 0.53% active. inhibition, % at 24.7 µM. Neutrophil cytosol factor 1 (Homo sapiens), P14598. fluorescence polarization, 2 h;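 active = inhibition above about 30%, limit read from the data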;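 also: 0% = p47phox with labelled peptide and 100% = labelled peptide alone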
Ins promoter up – insulin promoter activators in MIN6 cells, imaging, high-content screening, mouse beta cells | MIN6 insulin promoter-GFP reporter; stronger effect = higher value | z-score at 5 µM | 190,000 tested, 0.3% active | AID 1625, 2009;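 active = z-score above 3 at 5 µM with at least 500 cells counted in the well; inconclusive = wells under 500 cells, flagged as cytotoxic or low count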
TNAP act hi DEA – TNAP activators at high phosphate acceptor level, primary screen, biochemical, luminescence, uHTS; purified TNAP, CDP-star luminescence, 1 M DEA, 30 min; stronger effect = higher value; 0 = EDTA background, 1 = DMSO-only activity; activation factor at 20 µM; 200,000 tested, under 10 active; Alkaline phosphatase, tissue-nonspecific isozyme (Homo sapiens), P05186; AID 1136, 2008;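 active = activation factor at least 2 at 20 µM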
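Measured by: Luminescent substrate turnover signal | Test system: Human TNAP | Input: TNAP 1/800 final | Dosing: 20 µM single point | Schedule: 30 min, room temperature | Controls: EDTA wells as negative control, DMSO wells as positive control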
TNAP inh noacc – human TNAP enzyme inhibitors, primary screen, biochemical, luminescent, no phosphate acceptor, uHTS | 200,000 tested, 0.26% active | purified TNAP, CDP-star luminescence, 30 min | AID 1012, 2008 | inhibition, % at 20 µM;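 active = tissue-nonspecific alkaline phosphatase inhibition above about 50% at 20 µM in the single-dose screen, limit read from the data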;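 also: 0% = DMSO negative control and 100% = EDTA positive control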
The depositor's hits bear a star; i = inactive; ? = inconclusive; · = no result shown; + = active, no number. Shown are actives, neighbours in structure and some others; about 1.8% of the full set was active somewhere.

SMILES	TNAP inh hi DEA	Autophagy HCS	p47phox inh	Ins promoter up	TNAP act hi DEA	TNAP inh noacc
CS(=O)(=O)N1CCSC1c1ccc(Br)cc1 (stereo unspecified)	·	·	-43.2	0.27	·	·
COc1ccc(/C=N/c2oc(C)c(C)c2C#N)c(OC)c1	-1.7	+	-13.7	0.95	1	-1.9
Cc1cccc(C(=O)N2CCC(n3nnc4cc(F)ccc43)CC2)c1	-3.2	i	-0.1	-0.02	1	-6.9
COCCNC(=O)C(c1c[nH]c2ccccc12)N(C(=O)c1snc(C(N)=O)c1N)c1cccc(OC)c1 (stereo unspecified)	-7.1	i	2.0	-1.19	1.1	-18.2
CN=c1scc(-c2ccco2)n1/N=C/c1ccc(O)c(O)c1	11.3	i	-19.6	-3.2	0.9	67.4*
Cc1cc(CNC(=O)COc2ccc(F)cc2Cl)cc(C)c1O	-4.5	i	-14.0	-1.08	1	-6.1
O=C(NCCOCc1ccccc1)C(c1ccccc1)c1ccccc1	-3.1	i	-5.5	-1.43	1	-9.0
COc1ccc(-n2c(Cc3cccn3C)nnc2SCC(=O)Nc2cccc(C)c2C)cc1	4.0	·	-10.1	3.05*	1	-8.2
CC(NC1CCCC1)c1ccccc1 (stereo unspecified)	-8.4	i	3.8	0.05	1.1	-10.5
O=C(NC1CCCCC1)c1nn2c(C(F)(F)F)cc(-c3ccco3)nc2c1Br	2.5	+	-40.6	-0.57	1	-2.9
O=C(CSCc1ccco1)Nc1cc(C(F)(F)F)ccc1N1CCOCC1	-3.6	+	-21.6	0.54	1	-15.7
Cc1cc2cc3c(=O)[nH]c(=O)[nH]c3nc2cc1C	·	·	150.7*	-0.81	·	·
CC(=O)Nc1ccc(S(=O)(=O)NCC2CCC(C(=O)NC(C)c3ccc4c(c3)OCCO4)CC2)cc1 (stereo unspecified)	3.4	i	-3.2	1.28	1	-0.4
CC(=O)Nc1ccc(S(=O)(=O)N(CC(=O)Nc2cc(C)on2)Cc2ccc(F)cc2)cc1	·	·	-10.4	-0.1	·	·
CCOC(=O)N1CCN(c2c(N3CCN(c4cccc(C)c4C)CC3)c(=O)c2=O)CC1	-0.8	+	-9.7	0.71	1	-10.9
C/C(=N\NC1=NCCN1)c1ccc(N)c([N+](=O)[O-])c1	·	·	2.9	0.57	·	·
Cc1cccc(-n2c(C)cc(C)c(C#N)c2=O)c1	-6.0	i	-7.4	0.02	1.1	-8.8
CCOc1ccc(-n2cc(-c3ccccc3)c3c(N4CCOCC4)ncnc32)cc1	-7.7	+	-6.3	-1.08	1.1	-11.7
Cc1cccc(/C=N/Nc2cc(N3CCOCC3)nc(N3CCOCC3)n2)c1	-0.9	+	11.5	-1.53	1	-9.9
O=C(Nc1ccccc1C(=O)O)c1ccc(NC(=O)c2ccc(Br)o2)cc1	-0.9	i	90.4*	0.77	1	-8.2
S=C(NCCN1CCOCC1)N/N=C/c1c2ccccc2cc2ccccc12	0.7	+	-31.8	-0.26	1	-0.8
COC(=O)/C=C/c1ccsc1NC(C)=O	-4.3	i	-8.2	0.82	1	-9.4
Cc1ccc(-n2c(=O)c3c4c(sc3n3c(=S)[nH]nc23)CCC4)cc1	·	·	-3.3	-0.52	·	·
Cc1nn(Cc2ccc(Cl)cc2)c(C)c1NC(=O)CSc1nc2c(c(C(F)(F)F)n1)CCc1ccccc1-2	-3.9	i	44.9*	-1.62	1	-7.8
N#C/C(=C\c1cn(Cc2ccc(F)cc2)c2ccccc12)C(=O)NCc1ccco1	1.7	+	-30.8	-0.49	1	-0.9
SMILES	TNAP inh hi DEA	Autophagy HCS	p47phox inh	Ins promoter up	TNAP act hi DEA	TNAP inh noacc
Cc1cccc(-n2c(=O)c3c4c(sc3n3c(=S)[nH]nc23)CCC4)c1	4.9	+	2.8	-0.2	1	16.5
CCCCn1nc(-c2ccccc2)c2nc3ccccc3nc21	-2.1	+	4.9	·	1	-5.9
CN(C)C(=O)C(CCN1CCC(O)(c2ccc(Cl)cc2)CC1)(c1ccccc1)c1ccccc1	-1.9	+	-0.7	·	1	-7.3
O=C1c2cccc3c(O)ccc(c23)C(=O)N1Cc1ccccc1	10.8	i	36.8*	·	0.9	-12.0
O=C(c1n[nH]c2c1CCCC2)n1ccnc1	-1.8	i	9.6	1.15	1	69.6*
COc1cc2c(cc1OC)C1=CC(=O)C(=O)N1C(C)(C)C2	-3.0	+	-48.4	·	1	-4.7
CCOC(=O)c1cnc(SC)nc1N	-1.1	i	109.4*	0.26	1	28.0
COc1cc(NS(=O)(=O)c2ccc(C)cc2)ccc1-n1cnnn1	-8.8	i	52.6*	0.27	1.1	-16.2
COc1ccc(N2CCN(C(=O)C3CCN(S(=O)(=O)c4ccc(F)cc4)CC3)CC2)cc1	-0.2	i	-3.5	-0.22	1	-7.8
CCOC(=O)c1[nH]c(C)c(CN(C(C)=O)c2ccc(OCC)cc2)c1C	-1.9	i	2.0	-0.42	1	-1.9
C#CCOC(=O)C[N+](C)(C)CC#Cc1ccccc1	-1.7	i	-0.2	-0.44	1	-12.6
O=C(Cn1nc2n(c1=O)-c1ccccc1SC2)N/N=C/c1cccnc1	·	·	4.3	0.08	·	·
COc1ccc(-c2nnn(CCc3nn[nH]n3)n2)cc1	·	i	·	·	·	·
COc1cc(NC(=O)c2ccc(F)cc2)c(OC)cc1NC(=O)CN1CCOCC1	-4.6	+	0.6	·	1	-13.2
O=C(O)Cn1cc(/C=c2/sc3nc4ccccc4n3c2=O)c2ccccc21	11.0	i	-59.2	0.35	0.9	21.0
N#Cc1c(-c2ccccc2F)cc(C2CC2)nc1SCC(=O)c1cccs1	2.1	+	-33.6	1.32	1	-16.9
CCOCCCNc1nc2c(C)cccn2c(=O)c1/C=C1\SC(=S)N(CC(C)C)C1=O	13.4	+	-34.0	·	0.9	18.8
COC(=O)c1c[nH]n2c(=O)c(Cl)c(C)nc12	1.8	i	-1.8	-0.26	1	-4.7
CCCCOc1ccc(Br)cc1CSC(=N)N	-3.0	i	0.7	?	1	-50.3
CCOC(=O)c1oc2ccc(Br)cc2c1NC(=O)CN1CCN(C)CC1	1.8	i	2.5	1.89	1	1.6
